Test results: article PMC7923394 (Nature chemical biology, 2020)
Where no end group is shown, it is not given here. The star is where a group is joined. αGalNAc = CC(=O)N[C@@H]1[C@@H](O)[C@@H](O)[C@@H](CO)O[C@@H]1*

Assays:
Test in all cases: Enzyme kinetics, UDP-[3H]-GalNAc transfer to
Assay type in all cases: biochemical
human GalNAc-T3 = molecular target: T1, human GalNAc-T3 (Homo sapiens, UniProt Q14435); settings: naked peptides as acceptor substrates
T1 sequence (Q14435 92-633): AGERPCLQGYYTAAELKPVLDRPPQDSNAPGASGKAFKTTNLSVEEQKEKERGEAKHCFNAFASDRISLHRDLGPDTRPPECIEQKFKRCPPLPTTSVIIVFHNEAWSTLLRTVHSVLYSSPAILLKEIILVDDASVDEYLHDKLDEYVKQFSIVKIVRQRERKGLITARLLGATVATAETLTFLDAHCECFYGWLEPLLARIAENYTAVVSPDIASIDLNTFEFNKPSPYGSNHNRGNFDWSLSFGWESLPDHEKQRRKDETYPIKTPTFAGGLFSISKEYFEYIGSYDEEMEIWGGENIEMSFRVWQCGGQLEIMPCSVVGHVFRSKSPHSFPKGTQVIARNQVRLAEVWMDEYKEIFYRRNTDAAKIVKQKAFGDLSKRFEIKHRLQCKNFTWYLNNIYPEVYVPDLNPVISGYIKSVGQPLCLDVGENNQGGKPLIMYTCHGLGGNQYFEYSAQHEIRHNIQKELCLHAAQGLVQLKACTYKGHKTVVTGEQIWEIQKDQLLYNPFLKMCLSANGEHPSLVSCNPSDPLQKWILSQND
In short: (§1)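 Radiochemical transfer assay with 0.02–0.03 µM purified enzyme, 0.02–0.7 mM acceptor and 0.2 mM UDP-[3H]-GalNAc in 100 mM sodium cacodylate pH 6.5, 1 mM β-mercaptoethanol and 10 mM MnCl2 at 37 °C. T6 and T12 were HEK293F-expressed and His-Trap purified. Reactions were EDTA-quenched and product separated by Sephadex G10. Initial rates (<30% donor used) were normalised to a fresh-enzyme reference glycopeptide. Runs used 5–7 concentrations, 2–5 repeats, and Michaelis–Menten (± substrate-inhibition) fits.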

human GalNAc-T6 = molecular target: T2, human GalNAc-T6 (Homo sapiens, UniProt Q8NCL4); settings: peptide as acceptor substrate
T2 sequence (Q8NCL4 1-622): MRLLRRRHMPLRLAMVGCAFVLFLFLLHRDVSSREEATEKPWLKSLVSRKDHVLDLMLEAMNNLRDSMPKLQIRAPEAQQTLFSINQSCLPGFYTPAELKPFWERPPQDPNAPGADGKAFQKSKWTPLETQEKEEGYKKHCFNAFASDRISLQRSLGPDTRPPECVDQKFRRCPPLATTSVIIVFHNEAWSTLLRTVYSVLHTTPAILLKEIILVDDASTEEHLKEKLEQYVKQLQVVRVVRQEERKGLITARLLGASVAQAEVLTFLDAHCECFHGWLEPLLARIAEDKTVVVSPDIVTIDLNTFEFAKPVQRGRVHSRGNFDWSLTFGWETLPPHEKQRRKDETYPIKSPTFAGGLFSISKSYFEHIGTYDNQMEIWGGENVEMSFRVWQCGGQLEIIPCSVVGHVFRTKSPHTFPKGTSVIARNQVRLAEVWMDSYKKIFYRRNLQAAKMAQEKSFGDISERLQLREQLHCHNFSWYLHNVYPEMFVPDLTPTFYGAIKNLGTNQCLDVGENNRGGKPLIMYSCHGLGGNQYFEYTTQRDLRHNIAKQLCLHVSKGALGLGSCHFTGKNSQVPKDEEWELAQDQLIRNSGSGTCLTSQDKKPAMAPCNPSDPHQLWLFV
In short: as §1

human GalNAc-T4 = settings: peptide as acceptor substrate; Supplementary Fig. 16a
human GalNAc-T12 = settings: peptide as acceptor substrate; Supplementary Fig. 16a
In short: as §1

GAYAVTPGPAG [OP1]
activity among the OP1 to OP10 peptide series (human GalNAc-T3): the most active of the series

FGF23c: FGF23 model glycopeptide substrate (T*171–T178, T* = Thr-O-GalNAc) (T(αGalNAc)PIPRRHT-NH2; UniProt Q9GZV9 171-178, looked up, fragment)
Km of GalNAc-T6 compared to GalNAc-T3 (human GalNAc-T6): slightly better Km
Kcat of GalNAc-T6 relative to that of GalNAc-T3 (human GalNAc-T6; Supplementary Fig. 16b): ~ 3.5 fold

FGF23b: shorter FGF23 model peptide substrate (A171–T178)
activity of GalNAc-T4 against the peptide (human GalNAc-T4): very low
activity of GalNAc-T12 against the peptide (human GalNAc-T12): very low
